# Screens: PubChem BioAssay, several laboratories
# Hits are enriched below; roughly 6.6% of the tested compounds scored in any of these assays.
# Fibroblast inh: blocks proliferation of human lung fibroblasts; LL 47 human lung fibroblast viability, ATP luminescence; stronger effect = lower value; viability, % at 10 µM; actives 1.1% (n = 85,000); AID 719;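 active means viability at or below 50% in the single dose screen; inactive means viability above 50%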;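 further: compound exposure lasted 72 h before the ATP readout; 100% = median luminescence of untreated cell-only wells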
#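 Test system: LL 47 human lung fibroblasts / Incubation: 72 h compound exposure at 37 °C after overnight plating / Technique: luminescent ATP detection, CellTiter-Glo / Compound dosing: 0.1% DMSO in all compound wells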
# HUVEC inhibit: human endothelial cell proliferation inhibition; HUVEC proliferation, CellTiter-Glo luminescence, 72 h; stronger effect = lower value; viability, % at 10 µM (by protocol); actives 1.1% (n = 86,000); AID 648;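 active means viability at or below 30%; inactive means viability above 30%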;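 further: 100% = median luminescence of DMSO-only cell control wells on each plate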
# Jurkat viability: cytotoxicity toward Jurkat cells. Jurkat E6.1 viability, ATP luminescence, 48 h. inhibition, % at 4 µM. actives 1.2% (n = 56,000). AID 463;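 active means inhibition above the mean inhibition of all tested compounds plus 3 SD, cut at about 28% in these data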
# H69AR inhibit: blocks growth of human H69AR lung tumor cells; viability, % at 10 µM; AID 598; actives 6% (n = 85,000); H69AR lung tumor viability, ATP luminescence, 72 h; stronger effect = lower value;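 active means viability at or below 40%; inactive means viability above 40%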;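 further: multidrug resistant small cell line overexpressing MRP-1 efflux transporter; 100% = mean luminescence of untreated control wells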
# Numbers without * were called inactive; · = no result given.
SMILES,Fibroblast inh,HUVEC inhibit,Jurkat viability,H69AR inhibit
Cc1cnc(C(=O)OCC(=O)c2csc(N3CCCCC3)n2)cn1,110.1,98.1,-4.6,79.7
CN(C)S(=O)(=O)c1ccc(NC(=O)COC(=O)c2ccccn2)cc1,101.2,105.5,·,110.6
O=c1oc2ccccc2cc1-c1nnc(NCc2ccco2)s1,91.0,71.1,·,32.2*
COc1cccc(-n2nc(C(=O)N3CC(C)CC(C)C3)c3ccccc3c2=O)c1 (centres undefined),96.1,106.5,·,85.4
CCSC1=C(C#N)C2(CCCCC2)C(C#N)=C(N)N1,86.2,89.6,3.7,79.1
CCOC(=O)N1CCN(CC(=O)Nc2ccc(Oc3ccccc3)cc2)CC1,92.1,107.4,·,60.1
COc1cccc(C(=O)Cn2c(Br)nc3c2c(=O)n(C)c(=O)n3C)c1,92.4,107.3,-0.7,87.7
CN1CCN(Cc2cc(=O)oc3cc4c(cc23)CCC4)CC1,100.5,93.2,-4.9,84.9
CC(=O)n1cc(Nc2ccccc2C(=O)O)c2ccccc21,100.9,105.2,1.5,54.0
Cc1cc(C)c(NC(=O)Cn2c(=O)n(Cc3ccco3)c(=O)c3ccccc32)c(C)c1,99.1,106.6,-0.1,87.2
COc1ccc(NC(=O)CCc2ccccc2)cc1NC(=O)c1ccco1,97.9,64.1,4.6,36.4*
COc1ccc(C)cc1Nc1cc(C)nc2nc(C)nn12,88.9,77.1,35.5*,25.1*
O=S(=O)(c1ccc(F)cc1)N(CCO)CC(O)Cn1c2ccccc2c2ccccc21 (centres undefined),99.1,55.2,·,12.6*
CC1(C)CC(=O)C2=C(C1)Oc1nc3ccccc3cc1C2C(C#N)C#N (centres undefined),16.8*,50.0,·,1.6*
N#C/C(=C(/O)CN1C(=O)c2ccccc2C1=O)c1nc2ccccc2[nH]1,101.3,93.1,-12.7,102.8
COc1ccc(NC(=O)c2cnc3sccn3c2=O)cc1OC,105.7,102.5,3.9,91.1
CC(C)(C)c1ccc(COn2c(=O)c(-c3ccco3)[n+]([O-])c3ccccc32)cc1,61.2,72.2,·,34.3*
Oc1c(CN2CCc3ccccc3C2)cc(Cl)c2cccnc12,13.5*,5.9*,16.2,2.0*
Cn1c(=O)c(C(=O)c2ccccc2)nc2ccccc21,97.2,108.2,3.7,103.8
c1ccc(CCNc2ncnc3scc(C4COc5ccccc5O4)c23)cc1 (centres undefined),97.0,87.4,·,28.2*
CCNc1nc(N)c(C(=O)c2ccc(Cl)s2)s1,83.1,68.7,0.1,28.5*
CCOC(=O)C1=C(NC(=O)c2ccc(Br)o2)Nc2ccccc2N=C1,82.5,91.8,6.2,31.2*
CCOc1ccccc1CNC(=O)C1CCN(C(=O)c2sccc2-n2cccc2)CC1,·,·,-0.8,·
CC1=Nc2ccccc2/C1=C\c1nc(-c2ccc(F)cc2)oc1O,93.7,83.7,·,71.3
CCCn1nnnc1SCC(=O)NCc1ccc2c(c1)OCO2,96.7,95.7,-0.3,87.0
SMILES,Fibroblast inh,HUVEC inhibit,Jurkat viability,H69AR inhibit
O=C(Nc1ccccc1)Nc1nccs1,96.9,79.0,·,88.5
N=c1c2c(-c3ccccc3)c(-c3ccccc3)oc2ncn1CCCN1CCOCC1,79.3,8.9*,-0.5,45.6
CCCCOc1ccc(C(CC(=O)NC)C(=O)O)cc1 (centres undefined),100.3,100.4,·,97.4
COC(=O)c1ccccc1NC(=O)COC(C)=O,·,101.4,-4.8,6.0*
CC(=O)c1ccc(NC(=O)c2ccc(S(=O)(=O)N3CCCC3)cc2)cc1,103.4,98.9,-1.8,79.7
OC(C#Cc1ccccn1)c1cccs1 (centres undefined),84.7,7.9*,9.3,13.4*
NC(=O)C1CCN(C(=O)CSc2nc3c(c(-c4ccccc4)n2)CCCC3)CC1,100.7,94.5,-7.2,46.1
CN(C)c1ccc(/C=N/N2C(=N)N(c3ccccc3)C(=S)C2=Nc2ccccc2)cc1,92.8,68.3,·,15.9*
COc1ccc(CN(CC2CCCO2)C(=O)CN2C(=O)C(C)Oc3ccc(C)cc32)cc1OC (centres undefined),102.5,71.5,·,39.9*
O=C(N/N=C/c1ccc([N+](=O)[O-])s1)c1cccc(Br)c1,2.6*,30.2,·,38.9*
